Results: ChEMBL document CHEMBL3352250, “Antibacterial secondary metabolites from an endophytic fungus, Eupenicillium sp. LG41” (2014)
In brackets after ≈: the same amount, converted by molar mass. Activity calls are given as the source filed them. No cut-off for these calls is given here.

Columns and labels:
Format in all cases: functional
Bacillus subtilis = experiment: Antimicrobial activity against Bacillus subtilis DSM 1088 incubated for 24 hrs by disk diffusion method
How it was run: (§1)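 CLSI disk diffusion on nutrient agar, 4 mm deep, spread with 200 μL inoculum. 6.0 mm paper disks carry 40 μL of sample in HPLC-grade MeOH (0.1 to 10 μg/mL), air-dried. Plates are held 2 h at 4 °C, then incubated 24 h at 37 °C. Controls are streptomycin and gentamicin plus a solvent disk. MIC is derived per CLSI, triplicate.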

Staphylococcus aureus = experiment: Antimicrobial activity against Staphylococcus aureus subsp. aureus DSM 799 incubated for 24 hrs by disk diffusion method; how it was run: as §1
Colletotrichum circinans = experiment: Antimicrobial activity against Colletotrichum circinans incubated for 48 hrs by disk diffusion method
How it was run: (§2)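 Disk diffusion on potato dextrose agar, 4 mm deep. Mycelia are macerated in a sterile mortar to a homogeneous inoculum and 200 μL is spread. 6.0 mm disks carry 40 μL of sample, air-dried. Plates are held 2 h at 4 °C, then incubated 48 h at 28 °C. Solvent-disk, organism and sterility controls are included. Triplicate.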

Escherichia coli = experiment: Antimicrobial activity against Escherichia coli DSM 1116 incubated for 24 hrs by disk diffusion method; how it was run: as §1
Acinetobacter sp. = experiment: Antimicrobial activity against Acinetobacter sp. BD4 DSM 586 incubated for 24 hrs by disk diffusion method; how it was run: as §1
Aspergillus aculeatus = experiment: Antimicrobial activity against Aspergillus aculeatus incubated for 48 hrs by disk diffusion method; how it was run: as §2

`CC(C)=CCC[C@]1(C)[C@@H]2[C@H]1C=C(C(=O)O)C[C@@H]2O` was tested, and the MIC (Bacillus subtilis; DSM 1088, 24 h) was greater than 10 µg/mL, the MIC (Staphylococcus aureus; DSM 799, 24 h) was greater than 10 µg/mL and the MIC (Colletotrichum circinans) was “inactive”. The MIC (Escherichia coli; DSM 1116, 24 h) was 5 µg/mL (≈ 20 µM), the MIC (Acinetobacter sp.; BD4 DSM 586, 24 h) was 5 µg/mL (≈ 20 µM) and the MIC (Aspergillus aculeatus) was “inactive”.

Compound `CN[C@@H]1[C@H](O[C@H]2[C@H](O[C@H]3[C@H](O)[C@@H](O)[C@H](N=C(N)N)[C@@H](O)[C@@H]3N=C(N)N)O[C@@H](C)[C@]2(O)C=O)O[C@@H](CO)[C@H](O)[C@H]1O` [STREPTOMYCIN] has an MIC (Bacillus subtilis; DSM 1088, 24 h) of 5 µg/mL (≈ 8.6 µM), an MIC (Staphylococcus aureus; DSM 799, 24 h) of 5 µg/mL (≈ 8.6 µM) and an MIC (Escherichia coli; DSM 1116, 24 h) of 1 µg/mL (≈ 1.72 µM). The MIC (Acinetobacter sp.; BD4 DSM 586, 24 h) was 10 µg/mL (≈ 17.2 µM).

With `C=C(C(=O)O)[C@H](CCCCCC)C(=O)O` the MIC (Bacillus subtilis; DSM 1088, 24 h) was greater than 10 µg/mL, the MIC (Staphylococcus aureus; DSM 799, 24 h) was 10 µg/mL (≈ 46.7 µM) and the MIC (Colletotrichum circinans) was “inactive”. The MIC (Escherichia coli; DSM 1116, 24 h) was 10 µg/mL (≈ 46.7 µM), the MIC (Acinetobacter sp.; BD4 DSM 586, 24 h) was 1 µg/mL (≈ 4.67 µM) and the MIC (Aspergillus aculeatus) was “inactive”.

For `C=C(C(=O)O)[C@H](CCCC)C(=O)O`, the MIC (Bacillus subtilis; DSM 1088, 24 h) was greater than 10 µg/mL, the MIC (Staphylococcus aureus; DSM 799, 24 h) was 10 µg/mL (≈ 53.7 µM) and the MIC (Colletotrichum circinans) was “inactive”. For the same compound, the MIC (Escherichia coli; DSM 1116, 24 h) was 10 µg/mL (≈ 53.7 µM), the MIC (Acinetobacter sp.; BD4 DSM 586, 24 h) was 1 µg/mL (≈ 5.37 µM) and the MIC (Aspergillus aculeatus) was “inactive”.

In the case of `C[C@]1(C(=O)O)[C@@H]2C=C(C(=O)O)CC[C@@H]21`, the MIC (Bacillus subtilis; DSM 1088, 24 h) was greater than 10 µg/mL, the MIC (Staphylococcus aureus; DSM 799, 24 h) was greater than 10 µg/mL and the MIC (Colletotrichum circinans) was “inactive”. For the same compound, the MIC (Escherichia coli; DSM 1116, 24 h) was 10 µg/mL (≈ 51 µM), the MIC (Acinetobacter sp.; BD4 DSM 586, 24 h) was 5 µg/mL (≈ 25.5 µM) and the MIC (Aspergillus aculeatus) was “inactive”.

With `COC1=C(C2=C(OC)C(=O)c3cc4c(c(O)c3C2=O)C(=O)O[C@H](C)C4)C(=O)c2c(cc3c(c2O)C(=O)O[C@H](C)C3)C1=O` the MIC (Colletotrichum circinans) was “inactive” and the MIC (Aspergillus aculeatus) was “inactive”.

For `COc1cc(O)c2c(O)c3c(c4c2c1[C@]1(C4)C(C)=CCCC1(C)C)[C@H](O)[C@@]1(O)CC(O)=C(C(N)=O)C(=O)[C@@]1(O)C3=O`, the MIC (Colletotrichum circinans) was “inactive” and the MIC (Aspergillus aculeatus) was “inactive”.

For `CC[C@@H](C)[C@H]1C=C[C@H]2[C@H](O)[C@H](O)C[C@@H](C)[C@@H]2[C@@]1(C)C(=O)/C=C/OC`, the MIC (Bacillus subtilis; DSM 1088, 24 h) was greater than 10 µg/mL, the MIC (Staphylococcus aureus; DSM 799, 24 h) was 1 µg/mL (≈ 2.97 µM) and the MIC (Colletotrichum circinans) was “inactive”. For the same compound, the MIC (Escherichia coli; DSM 1116, 24 h) was 5 µg/mL (≈ 14.9 µM), the MIC (Acinetobacter sp.; BD4 DSM 586, 24 h) was greater than 10 µg/mL and the MIC (Aspergillus aculeatus) was “inactive”.

Compound GENTAMICIN has an MIC (Bacillus subtilis) of 1 µg/mL, an MIC (Staphylococcus aureus) of 1 µg/mL and an MIC (Escherichia coli) of 1 µg/mL. For the same compound, the MIC (Acinetobacter sp.) was 5 µg/mL.

For `CC[C@@H](C)[C@H]1C=C[C@H]2[C@H](O)[C@H](O)C[C@@H](C)[C@@H]2[C@@]1(C)C(=O)/C=C\O`, the MIC (Bacillus subtilis; DSM 1088, 24 h) was greater than 10 µg/mL, the MIC (Staphylococcus aureus; DSM 799, 24 h) was greater than 10 µg/mL and the MIC (Colletotrichum circinans) was “inactive”. For the same compound, the MIC (Escherichia coli; DSM 1116, 24 h) was 5 µg/mL (≈ 15.5 µM), the MIC (Acinetobacter sp.; BD4 DSM 586, 24 h) was 10 µg/mL (≈ 31 µM) and the MIC (Aspergillus aculeatus) was “inactive”.
